Data: ChEMBL document CHEMBL1145067, “3'-C-branched-chain-substituted nucleosides and nucleotides as potent inhibitors of Mycobacterium tuberculosis thymidine monophosphate kinase” (J Med Chem, 2003)

Assays:
Thymidylate kinase = molecular target: T1, Thymidylate kinase (Mycobacterium tuberculosis, UniProt P9WKE1); experiment: In Vitro inhibition of Thymidine […] Kinase of Mycobacterium tuberculosis (TMPKm)
T1 sequence (P9WKE1 whole entry): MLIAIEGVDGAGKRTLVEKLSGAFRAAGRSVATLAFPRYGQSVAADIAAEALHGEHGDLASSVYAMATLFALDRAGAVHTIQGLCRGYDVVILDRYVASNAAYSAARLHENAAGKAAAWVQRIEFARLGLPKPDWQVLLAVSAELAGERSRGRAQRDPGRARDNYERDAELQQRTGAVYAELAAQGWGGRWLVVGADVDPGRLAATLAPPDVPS
In short: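 Recombinant TMPKmt or human TMPKh overexpressed in E. coli. ATP was fixed at 0.5 mM and dTMP at 0.05 mM; analogues were varied over 0.01–4 mM.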

[1] = ratio of Ki (Ki TMPKh / KiTMPKmt) was determined
[2] = molecular target: Thymidylate kinase (Homo sapiens) (UniProt P23919); experiment: In Vitro inhibition of […] (TMPKh); No inhibition at 4000 uM
Chain of Thymidylate kinase (Homo sapiens) (P23919 whole entry, looked up): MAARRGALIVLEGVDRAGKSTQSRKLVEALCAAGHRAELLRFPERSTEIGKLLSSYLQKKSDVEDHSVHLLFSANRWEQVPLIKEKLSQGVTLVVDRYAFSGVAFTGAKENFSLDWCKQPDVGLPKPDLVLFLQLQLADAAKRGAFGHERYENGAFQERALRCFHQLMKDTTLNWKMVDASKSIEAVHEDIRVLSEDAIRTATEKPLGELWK

[3] = ratio of Ki (Km TMPKh / Ki TMPKmt) was determined
[4] = ratio of Km (Km TMPKh / Km TMPKmt) was determined

Compound	Ki (Thymidylate kinase)	SI [1]	other results
Cc1cn([C@H]2C[C@H](CF)[C@@H](CO)O2)c(=O)[nH]c1=O	45 µM	21.6	–
Cc1cn([C@H]2C[C@H](CN)[C@@H](CO)O2)c(=O)[nH]c1=O	57 µM	3.9	–
Cc1cn([C@H]2C[C@H](CO)[C@@H](COP(=O)(O)O)O2)c(=O)[nH]c1=O	29 µM	1.5	–
Cc1cn([C@H]2C[C@H](CO)[C@@H](CO)O2)c(=O)[nH]c1=O	41 µM	10	–
Cc1cn([C@H]2C[C@H](CN=[N+]=[N-])[C@@H](CO)O2)c(=O)[nH]c1=O	40 µM	26	–
Cc1cn([C@@H]2O[C@H](CO)[C@@H](CN=[N+]=[N-])[C@H]2O)c(=O)[nH]c1=O	770 µM	–	NI [2]: No inhibition at 4000 uM
Cc1cn([C@H]2C[C@H](CCO)[C@@H](CO)O2)c(=O)[nH]c1=O	156 µM	–	–
Cc1cn([C@H]2C[C@H](N=[N+]=[N-])[C@@H](COP(=O)(O)O)O2)c(=O)[nH]c1=O	–	–	SI [3]: 1.2
Cc1cn([C@@H]2O[C@H](COP(=O)(O)O)[C@@H](CN=[N+]=[N-])[C@H]2O)c(=O)[nH]c1=O	116 µM	–	–
Cc1cn([C@H]2C[C@H](CN)[C@@H](COP(=O)(O)O)O2)c(=O)[nH]c1=O	10.5 µM	0.4	–
Cc1cn([C@@H]2O[C@H](CO)[C@@H](CN)[C@H]2O)c(=O)[nH]c1=O	393 µM	0.3	–
Cc1cn([C@H]2C[C@H](O)[C@@H](COP(=O)(O)O)O2)c(=O)[nH]c1=O	–	–	SI [4]: 1.1
Cc1cn([C@H]2C[C@H](CN=[N+]=[N-])[C@@H](COP(=O)(O)O)O2)c(=O)[nH]c1=O	12 µM	2.7	–
Cc1cn([C@@H]2O[C@H](COP(=O)(O)O)[C@@H](CN)[C@H]2O)c(=O)[nH]c1=O	315 µM	0.9	–
Cc1cn([C@H]2C[C@H](CF)[C@@H](COP(=O)(O)O)O2)c(=O)[nH]c1=O	15 µM	2.7	–
Cc1cn([C@H]2C[C@H](N=[N+]=[N-])[C@@H](CO)O2)c(=O)[nH]c1=O [ZIDOVUDINE]	28 µM	–	–
